ChEMBL document CHEMBL1255500, “Safety and pharmacokinetics of the antiorthopoxvirus compound ST-246 following repeat oral dosing in healthy adult subjects” (Antimicrob Agents Chemother, 2010)

Experiments:
[1] = Tmax in healthy human at 250 to 800 mg/day, po administered for 21 days measured at day 1; format: ADME, organism-based; details: in vivo
How it was run: (§1)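 Phase I randomized, double-blind, placebo-controlled escalating multiple-dose study; 8 nonfasting healthy adults per dose group, one oral dose daily within 30 min after a standard light meal (400 to 450 cal, ~25% fat) for 21 days. Plasma was sampled serially on days 1, 6 and 21 (72 h after the last dose) and stored at −70°C. ST-246 was measured by validated LC-MS/MS with an analog internal standard (plasma range 50 to 4,000 ng/ml). Parameters (AUCtau, Cmax, Tmax, t1/2) came from noncompartmental analysis.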

Homo sapiens [2] = experiment: Toxicity in healthy human assessed as incidence of nausea at 800 mg/day, po administered for 21 days; format: organism-based; details: in vivo, 504 h
How it was run: (§2)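 Randomized, double-blind, placebo-controlled escalating study; 8 active and 2 placebo subjects per dose group, oral daily dosing after a standard light meal for 21 days. Safety was followed through adverse event reporting, vital signs, physical exam, hematology, blood chemistry, urinalysis and ECGs, with clinic visits at weeks 1 to 3. Laboratory AEs were graded by DAIDS criteria. Results are the number and percentage of subjects reporting each treatment-emergent AE.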

Homo sapiens [3] = experiment: Toxicity in healthy human assessed as incidence of urticaria at 250 mg/day, po administered for 21 days; format: organism-based; details: in vivo, 504 h; how it was run: as §2
[4] = Tmax in healthy human at 250 to 800 mg/day, po administered for 21 days measured at day 21; format: ADME, organism-based; details: in vivo; how it was run: as §1
Homo sapiens [5] = experiment: Toxicity in healthy human assessed as incidence of urticaria at 800 mg/day, po administered for 21 days; format: organism-based; details: in vivo, 504 h; how it was run: as §2
[6] = AUC in healthy human at 250 mg/day, po administered for 21 days measured at day 1; format: ADME, organism-based; details: plasma; how it was run: as §1
Homo sapiens [7] = experiment: Toxicity in healthy human assessed as incidence of fatigue at 400 mg/day, po administered for 21 days; format: organism-based; details: in vivo, 504 h; how it was run: as §2
Homo sapiens [8] = experiment: Toxicity in healthy human assessed as incidence of somnolence at 400 mg/day, po administered for 21 days; format: organism-based; details: in vivo, 504 h; how it was run: as §2
[9] = AUC in healthy human at 250 mg/day, po administered for 21 days measured at day 6; format: ADME, organism-based; details: plasma
How it was run: (§3)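 Healthy adult volunteers, 8 per dose group, in the nonfasted state. Each took one oral dose daily for 21 days, within 30 min after a standard light meal (400 to 450 cal, ~25% fat). Venous blood was drawn predose and postdose on days 1, 6 and 21. Plasma was stored at −70°C and assayed by validated LC-MS/MS with an analog internal standard (range 50 to 4,000 ng/ml). AUCtau and Cmax were obtained by noncompartmental analysis.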

[10] = AUC in healthy human at 400 mg/day, po administered for 21 days measured at day 1; format: ADME, organism-based; details: plasma; how it was run: as §1
Homo sapiens [11] = experiment: Toxicity in healthy human assessed as incidence of flatulence at 800 mg/day, po administered for 21 days; format: organism-based; details: in vivo, 504 h; how it was run: as §2
Homo sapiens [12] = experiment: Toxicity in healthy human assessed as incidence of dry mouth at 800 mg/day, po administered for 21 days; format: organism-based; details: in vivo, 504 h; how it was run: as §2
Homo sapiens [13] = experiment: Toxicity in healthy human assessed as incidence of dry mouth at 400 mg/day, po administered for 21 days; format: organism-based; details: in vivo, 504 h; how it was run: as §2
[14] = AUC in healthy human at 800 mg/day, po administered for 21 days measured at day 1; format: ADME, organism-based; details: plasma; how it was run: as §3
Homo sapiens [15] = experiment: Toxicity in healthy human assessed as incidence of dry mouth at 250 mg/day, po administered for 21 days; format: organism-based; details: in vivo, 504 h; how it was run: as §2
Homo sapiens [16] = experiment: Toxicity in healthy human assessed as incidence of urticaria at 400 mg/day, po administered for 21 days; format: organism-based; details: in vivo, 504 h; how it was run: as §2
[17] = Cmax in healthy human at 800 mg/day, po administered for 21 days measured at day 1; format: ADME, organism-based; parameters: dose 800 mg/day, route oral; details: in vivo; how it was run: as §3
Homo sapiens [18] = experiment: Toxicity in healthy human assessed as incidence of abnormal eye sensation at 400 mg/day, po administered for 21 days; format: organism-based; details: in vivo, 504 h; how it was run: as §2
[19] = Half life in healthy human at 800 mg/day, po administered for 21 days measured at day 21; format: ADME, organism-based; details: in vivo; how it was run: as §1
[20] = Cmax in healthy human at 250 mg/day, po administered for 21 days measured at day 6; format: ADME, organism-based; parameters: dose 250 mg/day, route oral; details: in vivo; how it was run: as §3
[21] = AUC in healthy human at 800 mg/day, po administered for 21 days measured at day 6; format: ADME, organism-based; details: plasma; how it was run: as §3
Homo sapiens [22] = experiment: Toxicity in healthy human assessed as incidence of headache at 250 mg/day, po administered for 21 days; format: organism-based; details: in vivo, 504 h; how it was run: as §2
Homo sapiens [23] = experiment: Toxicity in healthy human assessed as incidence of headache at 800 mg/day, po administered for 21 days; format: organism-based; details: in vivo, 504 h; how it was run: as §2
[24] = AUC in healthy human at 250 mg/day, po administered for 21 days measured at day 21; format: ADME, organism-based; details: plasma; how it was run: as §3
Homo sapiens [25] = experiment: Toxicity in healthy human assessed as incidence of treatment-emergent adverse events at 250 mg/day, po administered for 21 days; format: organism-based; details: in vivo, 504 h; how it was run: as §2
Homo sapiens [26] = experiment: Toxicity in healthy human assessed as incidence of abnormal eye sensation at 800 mg/day, po administered for 21 days; format: organism-based; details: in vivo, 504 h; how it was run: as §2
Homo sapiens [27] = experiment: Toxicity in healthy human assessed as incidence of nausea at 250 mg/day, po administered for 21 days; format: organism-based; details: in vivo, 504 h; how it was run: as §2
[28] = Cmax in healthy human at 800 mg/day, po administered for 21 days measured at day 6; format: ADME, organism-based; parameters: dose 800 mg/day, route oral; details: in vivo; how it was run: as §3
[29] = Cmax in healthy human at 400 mg/day, po administered for 21 days measured at day 1; format: ADME, organism-based; parameters: dose 400 mg/day, route oral; details: in vivo; how it was run: as §3
[30] = Half life in healthy human at 250 mg/day, po administered for 21 days measured at day 21; format: ADME, organism-based; details: in vivo
How it was run: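 Healthy nonfasted volunteers took one oral dose daily for 21 days after a standard light meal. Plasma was sampled for 72 h after the last dose on day 21 (days 21 to 24) and quantified by validated LC-MS/MS. Terminal t1/2 was derived noncompartmentally from the observed elimination rate constant (λz), and mean and median were given.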

Homo sapiens [31] = experiment: Toxicity in healthy human assessed as incidence of somnolence at 800 mg/day, po administered for 21 days; format: organism-based; details: in vivo, 504 h; how it was run: as §2
[32] = Half life in healthy human at 400 mg/day, po administered for 21 days measured at day 21; format: ADME, organism-based; details: in vivo; how it was run: as §1
Homo sapiens [33] = experiment: Toxicity in healthy human assessed as incidence of treatment-emergent adverse events at 800 mg/day, po administered for 21 days; format: organism-based; details: in vivo, 504 h; how it was run: as §2
Homo sapiens [34] = experiment: Toxicity in healthy human assessed as incidence of flatulence at 250 mg/day, po administered for 21 days; format: organism-based; details: in vivo, 504 h; how it was run: as §2
[35] = Cmax in healthy human at 250 mg/day, po administered for 21 days measured at day 1; format: ADME, organism-based; parameters: dose 250 mg/day, route oral; details: in vivo; how it was run: as §3
[36] = Cmax in healthy human at 400 mg/day, po administered for 21 days measured at day 6; format: ADME, organism-based; parameters: dose 400 mg/day, route oral; details: in vivo; how it was run: as §3
[37] = AUC in healthy human at 400 mg/day, po administered for 21 days measured at day 6; format: ADME, organism-based; details: plasma; how it was run: as §3
Homo sapiens [38] = experiment: Toxicity in healthy human assessed as incidence of somnolence at 250 mg/day, po administered for 21 days; format: organism-based; details: in vivo, 504 h; how it was run: as §2
[39] = AUC in healthy human at 400 mg/day, po administered for 21 days measured at day 21; format: ADME, organism-based; parameters: dose 400 mg/day, route oral; details: plasma; how it was run: as §1
[40] = Cmax in healthy human at 400 mg/day, po administered for 21 days measured at day 21; format: ADME, organism-based; details: in vivo; how it was run: as §1
Homo sapiens [41] = experiment: Toxicity in healthy human assessed as incidence of flatulence at 400 mg/day, po administered for 21 days; format: organism-based; details: in vivo, 504 h; how it was run: as §2
Homo sapiens [42] = experiment: Toxicity in healthy human assessed as incidence of abnormal eye sensation at 250 mg/day, po administered for 21 days; format: organism-based; details: in vivo, 504 h; how it was run: as §2
Homo sapiens [43] = experiment: Toxicity in healthy human assessed as incidence of fatigue at 250 mg/day, po administered for 21 days; format: organism-based; details: in vivo, 504 h; how it was run: as §2
Homo sapiens [44] = experiment: Toxicity in healthy human assessed as incidence of fatigue at 800 mg/day, po administered for 21 days; format: organism-based; details: in vivo, 504 h; how it was run: as §2
[45] = Tmax in healthy human at 250 to 800 mg/day, po administered for 21 days measured at day 6; format: ADME, organism-based; details: in vivo; how it was run: as §1
[46] = AUC in healthy human at 800 mg/day, po administered for 21 days measured at day 21; format: ADME, organism-based; details: plasma; how it was run: as §3
Homo sapiens [47] = experiment: Toxicity in healthy human assessed as incidence of nausea at 400 mg/day, po administered for 21 days; format: organism-based; details: in vivo, 504 h; how it was run: as §2
Homo sapiens [48] = experiment: Toxicity in healthy human assessed as incidence of headache at 400 mg/day, po administered for 21 days; format: organism-based; details: in vivo, 504 h; how it was run: as §2

`O=C(NN1C(=O)[C@@H]2[C@@H]3C=C[C@@H]([C@H]4C[C@@H]34)[C@@H]2C1=O)c1ccc(C(F)(F)F)cc1` [TECOVIRIMAT] showed a Tmax [1] of 2.88 h, an Activity (Homo sapiens [2]) of 12.5% and an Activity (Homo sapiens [3]) of 0%. It also gave a Tmax [4] of 2.67 h, an Activity (Homo sapiens [5]) of 0% and an AUC at 504 h [6] of 9100 ng·h/mL. It also gave an Activity (Homo sapiens [7]) of 0%, an Activity (Homo sapiens [8]) of 0% and an AUC at 504 h [9] of 11900 ng·h/mL. It also gave an AUC at 504 h [10] of 13100 ng·h/mL, an Activity (Homo sapiens [11]) of 25% and an Activity (Homo sapiens [12]) of 12.5%. The Activity (Homo sapiens [13]) was 0%, the AUC at 504 h [14] was 21000 ng·h/mL and the Activity (Homo sapiens [15]) was 0%. The Activity (Homo sapiens [16]) was 0%, the Cmax [17] was 2280 ng/mL and the Activity (Homo sapiens [18]) was 0%. For the same compound, the half-life [19] was 20.7 h, the Cmax [20] was 1210 ng/mL and the AUC at 504 h [21] was 23400 ng·h/mL. For the same compound, the Activity (Homo sapiens [22]) was 37.5%, the Activity (Homo sapiens [23]) was 25% and the AUC at 504 h [24] was 10100 ng·h/mL. It also gave an Activity (Homo sapiens [25]) of 75%, an Activity (Homo sapiens [26]) of 12.5% and an Activity (Homo sapiens [27]) of 0%. It also gave a Cmax [28] of 2340 ng/mL, a Cmax [29] of 1390 ng/mL and a half-life [30] of 18.8 h. The Activity (Homo sapiens [31]) was 12.5%, the half-life [32] was 19.8 h and the Activity (Homo sapiens [33]) was 62.5%. For the same compound, the Activity (Homo sapiens [34]) was 0%, the Cmax [35] was 985 ng/mL and the Cmax [36] was 1300 ng/mL. It also gave an AUC at 504 h [37] of 15400 ng·h/mL, an Activity (Homo sapiens [38]) of 0% and an AUC at 504 h [39] of 16200 ng·h/mL. The Cmax [40] was 1460 ng/mL, the Activity (Homo sapiens [41]) was 0% and the Activity (Homo sapiens [42]) was 0%. For the same compound, the Activity (Homo sapiens [43]) was 12.5%, the Activity (Homo sapiens [44]) was 0% and the Tmax [45] was 2.63 h. For the same compound, the AUC at 504 h [46] was 22700 ng·h/mL, the Activity (Homo sapiens [47]) was 0% and the Activity (Homo sapiens [48]) was 0%.
